Reference: ChEMBL document CHEMBL5653631, “A Potent and Selective ULK1 Inhibitor Suppresses Autophagy and Sensitizes Cancer Cells to Nutrient Stress” (iScience, 2018)
Each block holds one compound with its values, some of them ahead of it.

How the values were obtained:
[1] = target: Cyclin-dependent kinase 5 (Homo sapiens) (UniProt Q00535); assay: Inhibition of human recombinant CDK5 at 500 nM in presence of ATP by radiometric assay relative to control
[2] = target: T1, Mitogen-activated protein kinase 13 (Homo sapiens) (UniProt O15264); assay: Inhibition of human recombinant p38delta at 500 nM related to control ULK1
T1 sequence (whole entry): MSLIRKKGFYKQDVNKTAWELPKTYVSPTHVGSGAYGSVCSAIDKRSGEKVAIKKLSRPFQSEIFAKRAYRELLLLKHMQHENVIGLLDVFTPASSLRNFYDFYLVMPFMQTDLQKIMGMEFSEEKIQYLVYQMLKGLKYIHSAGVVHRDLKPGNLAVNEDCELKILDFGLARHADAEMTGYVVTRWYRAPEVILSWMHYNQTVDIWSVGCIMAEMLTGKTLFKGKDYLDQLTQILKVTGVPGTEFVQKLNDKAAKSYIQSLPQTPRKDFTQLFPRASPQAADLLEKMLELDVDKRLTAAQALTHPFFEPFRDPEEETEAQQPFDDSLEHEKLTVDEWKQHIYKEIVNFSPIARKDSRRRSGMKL

[3] = organism: Homo sapiens; assay: Inhibition of human recombinant ABL at 500 nM in presence of ATP by radiometric assay relative to control
Summary of the method: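 Panel of 327 recombinant human kinases in radiometric activity assays, each screened in duplicate at a single inhibitor concentration; percent activity remaining relative to vehicle control, percent inhibition taken as 100 minus activity remaining.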

[4] = target: Tyrosine-protein kinase Tec (Homo sapiens) (UniProt P42680); assay: Inhibition of human recombinant TEC at 40 nM related to control ULK1
[5] = target: [Pyruvate dehydrogenase (acetyl-transferring)] kinase isozyme 4, mitochondrial (Homo sapiens) (UniProt Q16654); assay: Inhibition of human recombinant PDHK4 at 40 nM in presence of ATP by radiometric assay relative to control
[6] = target: Wee1-like protein kinase (Homo sapiens) (UniProt P30291); assay: Inhibition of human recombinant Wee1 at 40 nM related to control ULK1
[7] = target: T2, Serine/threonine-protein kinase BRSK2 (Homo sapiens) (UniProt Q8IWQ3); assay: Inhibition of human recombinant BRSK2 at 40 nM related to control ULK1
T2 sequence (whole entry): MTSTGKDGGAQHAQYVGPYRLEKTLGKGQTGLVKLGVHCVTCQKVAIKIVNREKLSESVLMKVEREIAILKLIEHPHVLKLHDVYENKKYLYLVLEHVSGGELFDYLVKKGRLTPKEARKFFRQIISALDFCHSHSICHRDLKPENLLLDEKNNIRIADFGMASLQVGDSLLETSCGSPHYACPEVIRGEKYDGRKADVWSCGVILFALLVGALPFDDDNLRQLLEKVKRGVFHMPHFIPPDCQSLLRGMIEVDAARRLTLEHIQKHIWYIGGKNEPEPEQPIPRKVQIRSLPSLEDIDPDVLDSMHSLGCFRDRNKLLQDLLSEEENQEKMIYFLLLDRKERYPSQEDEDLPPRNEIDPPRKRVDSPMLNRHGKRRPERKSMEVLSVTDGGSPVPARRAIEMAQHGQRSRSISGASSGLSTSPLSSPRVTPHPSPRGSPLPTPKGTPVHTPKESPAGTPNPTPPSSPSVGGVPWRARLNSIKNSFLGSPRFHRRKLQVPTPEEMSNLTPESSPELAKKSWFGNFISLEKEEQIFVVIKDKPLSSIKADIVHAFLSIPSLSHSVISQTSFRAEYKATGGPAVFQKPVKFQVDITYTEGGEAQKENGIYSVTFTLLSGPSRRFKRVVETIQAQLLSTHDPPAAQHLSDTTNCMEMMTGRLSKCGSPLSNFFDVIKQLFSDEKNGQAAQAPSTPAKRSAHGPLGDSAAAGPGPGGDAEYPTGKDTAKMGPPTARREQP

[8] = target: T3, Protein kinase C zeta type (Homo sapiens) (UniProt Q05513); assay: Inhibition of human recombinant PKCz at 40 nM related to control ULK1
T3 sequence (whole entry): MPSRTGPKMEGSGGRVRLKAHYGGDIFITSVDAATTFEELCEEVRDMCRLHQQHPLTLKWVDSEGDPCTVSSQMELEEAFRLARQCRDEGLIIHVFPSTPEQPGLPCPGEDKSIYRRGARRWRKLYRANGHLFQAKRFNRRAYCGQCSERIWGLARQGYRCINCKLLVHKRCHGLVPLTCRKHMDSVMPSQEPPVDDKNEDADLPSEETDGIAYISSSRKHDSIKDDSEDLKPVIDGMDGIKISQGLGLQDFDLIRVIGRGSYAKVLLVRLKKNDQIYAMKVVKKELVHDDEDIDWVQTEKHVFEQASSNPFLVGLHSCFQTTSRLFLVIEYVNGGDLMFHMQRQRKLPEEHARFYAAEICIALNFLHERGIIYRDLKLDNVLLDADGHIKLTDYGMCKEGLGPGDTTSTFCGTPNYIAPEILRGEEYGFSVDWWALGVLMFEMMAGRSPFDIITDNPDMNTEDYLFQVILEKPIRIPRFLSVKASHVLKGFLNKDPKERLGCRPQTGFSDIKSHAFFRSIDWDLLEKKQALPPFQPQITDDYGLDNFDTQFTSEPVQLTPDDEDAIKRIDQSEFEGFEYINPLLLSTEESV

[9] = target: Angiopoietin-1 receptor (Homo sapiens) (UniProt Q02763); assay: Inhibition of human recombinant Tie2 at 15 nM related to control ULK1
[10] = target: Mitogen-activated protein kinase 10 (Homo sapiens) (UniProt P53779); assay: Inhibition of human recombinant JNK3 at 15 nM related to control ULK1
[11] = target: Protein kinase C eta type (Homo sapiens) (UniProt P24723); assay: Inhibition of human recombinant PKCH at 15 nM related to control ULK1
Sequence of Protein kinase C eta type (Homo sapiens) (P24723 whole entry): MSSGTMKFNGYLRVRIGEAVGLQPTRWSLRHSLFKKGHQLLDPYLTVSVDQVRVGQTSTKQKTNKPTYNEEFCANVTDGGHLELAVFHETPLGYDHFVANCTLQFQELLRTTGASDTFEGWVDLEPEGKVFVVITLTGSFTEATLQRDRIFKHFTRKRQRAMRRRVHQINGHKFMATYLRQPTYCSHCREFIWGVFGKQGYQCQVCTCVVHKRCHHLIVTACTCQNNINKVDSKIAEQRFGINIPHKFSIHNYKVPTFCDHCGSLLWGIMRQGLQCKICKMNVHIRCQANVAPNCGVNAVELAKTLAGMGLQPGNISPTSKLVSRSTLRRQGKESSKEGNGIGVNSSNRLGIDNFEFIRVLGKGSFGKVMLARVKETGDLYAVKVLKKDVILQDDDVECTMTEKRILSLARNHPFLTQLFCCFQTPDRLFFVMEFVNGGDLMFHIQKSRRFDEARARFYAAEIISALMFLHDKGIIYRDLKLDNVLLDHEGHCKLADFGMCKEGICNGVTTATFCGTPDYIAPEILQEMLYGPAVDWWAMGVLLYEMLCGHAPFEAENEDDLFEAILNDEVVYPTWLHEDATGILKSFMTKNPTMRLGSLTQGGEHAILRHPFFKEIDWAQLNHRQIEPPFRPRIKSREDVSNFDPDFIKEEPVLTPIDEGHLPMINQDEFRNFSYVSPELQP

Sequence of [Pyruvate dehydrogenase (acetyl-transferring)] kinase isozyme 4, mitochondrial (Homo sapiens) (Q16654 whole entry, looked up): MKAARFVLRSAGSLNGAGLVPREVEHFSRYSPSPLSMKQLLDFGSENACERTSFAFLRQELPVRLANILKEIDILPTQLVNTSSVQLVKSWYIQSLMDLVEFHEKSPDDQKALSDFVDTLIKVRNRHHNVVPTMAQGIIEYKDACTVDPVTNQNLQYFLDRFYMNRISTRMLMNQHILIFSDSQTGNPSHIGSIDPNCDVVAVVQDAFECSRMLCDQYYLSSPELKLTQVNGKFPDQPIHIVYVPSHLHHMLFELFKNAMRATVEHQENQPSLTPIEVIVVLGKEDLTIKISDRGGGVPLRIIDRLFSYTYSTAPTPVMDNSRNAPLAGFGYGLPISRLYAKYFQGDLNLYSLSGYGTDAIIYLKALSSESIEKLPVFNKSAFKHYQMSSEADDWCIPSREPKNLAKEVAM
Sequence of Tyrosine-protein kinase Tec (Homo sapiens) (P42680 whole entry, looked up): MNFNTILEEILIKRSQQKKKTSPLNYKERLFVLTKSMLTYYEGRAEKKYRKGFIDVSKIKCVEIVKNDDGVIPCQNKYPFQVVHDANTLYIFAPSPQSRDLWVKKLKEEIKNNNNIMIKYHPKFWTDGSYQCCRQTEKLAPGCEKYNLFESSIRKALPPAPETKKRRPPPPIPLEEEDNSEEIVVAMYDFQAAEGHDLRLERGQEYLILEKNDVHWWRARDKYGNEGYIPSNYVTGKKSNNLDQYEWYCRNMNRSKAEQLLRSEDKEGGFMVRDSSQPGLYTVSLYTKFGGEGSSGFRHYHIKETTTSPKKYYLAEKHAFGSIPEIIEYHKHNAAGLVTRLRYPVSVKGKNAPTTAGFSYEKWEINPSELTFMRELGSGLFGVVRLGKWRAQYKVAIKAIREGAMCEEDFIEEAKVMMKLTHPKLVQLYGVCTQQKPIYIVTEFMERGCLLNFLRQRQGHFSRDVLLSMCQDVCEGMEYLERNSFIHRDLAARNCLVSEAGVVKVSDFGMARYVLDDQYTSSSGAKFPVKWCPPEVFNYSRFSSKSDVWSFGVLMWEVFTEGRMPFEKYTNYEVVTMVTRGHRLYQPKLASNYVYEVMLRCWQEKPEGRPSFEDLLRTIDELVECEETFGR
Sequence of Mitogen-activated protein kinase 10 (Homo sapiens) (P53779 whole entry): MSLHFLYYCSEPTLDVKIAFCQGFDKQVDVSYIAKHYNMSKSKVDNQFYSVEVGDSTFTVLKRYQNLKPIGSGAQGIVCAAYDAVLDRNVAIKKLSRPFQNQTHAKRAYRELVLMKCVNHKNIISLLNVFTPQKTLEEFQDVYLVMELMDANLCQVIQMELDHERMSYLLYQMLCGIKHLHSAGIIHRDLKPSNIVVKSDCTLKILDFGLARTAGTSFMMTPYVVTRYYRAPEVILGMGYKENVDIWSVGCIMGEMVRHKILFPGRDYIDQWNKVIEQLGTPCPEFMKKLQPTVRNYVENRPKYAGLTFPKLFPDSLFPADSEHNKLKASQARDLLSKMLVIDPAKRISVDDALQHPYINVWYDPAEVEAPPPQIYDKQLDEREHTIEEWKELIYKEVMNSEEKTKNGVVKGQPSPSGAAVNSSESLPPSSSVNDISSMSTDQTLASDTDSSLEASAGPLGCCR
Sequence of Angiopoietin-1 receptor (Homo sapiens) (Q02763 whole entry): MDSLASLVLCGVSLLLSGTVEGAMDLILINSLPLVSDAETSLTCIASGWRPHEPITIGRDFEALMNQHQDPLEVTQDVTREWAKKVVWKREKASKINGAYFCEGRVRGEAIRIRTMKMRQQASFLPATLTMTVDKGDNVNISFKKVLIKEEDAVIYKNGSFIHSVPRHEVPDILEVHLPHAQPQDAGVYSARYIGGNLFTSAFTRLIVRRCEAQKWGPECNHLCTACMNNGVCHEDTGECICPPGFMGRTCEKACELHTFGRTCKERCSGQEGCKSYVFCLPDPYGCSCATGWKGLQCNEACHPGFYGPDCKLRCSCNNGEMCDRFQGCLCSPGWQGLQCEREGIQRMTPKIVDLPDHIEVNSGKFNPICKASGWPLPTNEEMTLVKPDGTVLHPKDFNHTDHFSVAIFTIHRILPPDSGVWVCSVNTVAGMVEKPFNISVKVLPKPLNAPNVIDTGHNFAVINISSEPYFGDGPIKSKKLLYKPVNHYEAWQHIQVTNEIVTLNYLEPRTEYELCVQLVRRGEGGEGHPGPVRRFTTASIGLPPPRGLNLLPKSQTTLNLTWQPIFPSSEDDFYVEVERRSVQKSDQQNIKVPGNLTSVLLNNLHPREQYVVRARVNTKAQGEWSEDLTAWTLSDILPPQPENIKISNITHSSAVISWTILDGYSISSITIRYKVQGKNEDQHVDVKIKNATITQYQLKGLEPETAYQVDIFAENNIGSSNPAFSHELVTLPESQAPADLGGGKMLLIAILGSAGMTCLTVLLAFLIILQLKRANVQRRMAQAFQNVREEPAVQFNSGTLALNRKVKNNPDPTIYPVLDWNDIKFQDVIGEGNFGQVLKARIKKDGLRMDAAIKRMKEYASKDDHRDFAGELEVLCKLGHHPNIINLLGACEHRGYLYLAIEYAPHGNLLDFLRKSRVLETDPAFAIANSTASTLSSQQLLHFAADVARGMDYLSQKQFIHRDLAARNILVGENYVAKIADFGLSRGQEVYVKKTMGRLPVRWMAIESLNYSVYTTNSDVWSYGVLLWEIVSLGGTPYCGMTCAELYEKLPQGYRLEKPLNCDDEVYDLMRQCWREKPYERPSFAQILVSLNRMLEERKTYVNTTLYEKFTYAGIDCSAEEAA
Sequence of Cyclin-dependent kinase 5 (Homo sapiens) (Q00535 whole entry, looked up): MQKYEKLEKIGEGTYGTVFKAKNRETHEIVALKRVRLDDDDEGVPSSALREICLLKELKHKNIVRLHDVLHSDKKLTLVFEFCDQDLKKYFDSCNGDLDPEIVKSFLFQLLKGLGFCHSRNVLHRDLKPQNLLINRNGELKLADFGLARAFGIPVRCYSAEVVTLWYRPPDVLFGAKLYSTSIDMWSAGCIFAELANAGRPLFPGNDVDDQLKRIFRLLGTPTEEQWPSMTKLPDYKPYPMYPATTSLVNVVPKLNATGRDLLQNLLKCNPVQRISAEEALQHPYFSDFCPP
Sequence of Wee1-like protein kinase (Homo sapiens) (P30291 whole entry, looked up): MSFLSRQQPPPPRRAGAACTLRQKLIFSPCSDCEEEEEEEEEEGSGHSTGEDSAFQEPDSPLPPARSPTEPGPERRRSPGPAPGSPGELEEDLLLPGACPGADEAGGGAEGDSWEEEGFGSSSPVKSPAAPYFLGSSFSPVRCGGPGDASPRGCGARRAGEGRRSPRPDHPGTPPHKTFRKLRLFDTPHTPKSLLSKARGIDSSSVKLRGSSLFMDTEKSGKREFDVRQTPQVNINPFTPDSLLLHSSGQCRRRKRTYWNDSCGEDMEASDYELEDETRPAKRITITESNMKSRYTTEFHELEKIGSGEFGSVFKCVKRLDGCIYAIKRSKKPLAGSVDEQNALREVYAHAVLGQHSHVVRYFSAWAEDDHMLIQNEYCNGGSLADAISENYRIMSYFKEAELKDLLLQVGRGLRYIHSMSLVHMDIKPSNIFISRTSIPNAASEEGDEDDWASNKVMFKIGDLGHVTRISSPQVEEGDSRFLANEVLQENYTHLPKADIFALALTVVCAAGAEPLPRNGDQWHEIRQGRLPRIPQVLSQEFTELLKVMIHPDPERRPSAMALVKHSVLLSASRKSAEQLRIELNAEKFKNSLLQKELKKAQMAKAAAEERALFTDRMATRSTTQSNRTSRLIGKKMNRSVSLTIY

inhibition [1]: 57% | fold change (FC) [2]: 0.26 | inhibition [3]: 14%
SMILES: CNC(=O)c1ccccc1Oc1nc(Nc2cc(OC)c(OC)c(OC)c2)ncc1Br

fold change (FC) [4]: 0 | inhibition [5]: 0% | fold change (FC) [6]: 0.01 | fold change (FC) [7]: 0 | fold change (FC) [8]: 0
SMILES: O=C(N[C@@H](C1CC1)C(F)(F)F)c1cc(-c2cnn3cc(-c4ccc(F)cc4)cnc23)cs1

fold change (FC) [9]: 0 | fold change (FC) [10]: 0.08 | fold change (FC) [11]: 0
SMILES: CC(C)[C@H](NC(=O)c1cc(-c2cnn3cc(-c4ccc(OCCN5CCCCC5)cc4)cnc23)cs1)C(F)(F)F
